Bioassay records (PubChem BioAssay)
This is one part of a sample in which hits are shown more often than they occur.
Avidin bead fluor – avidin bead compound fluorescence profile; AID 1775; Avidin beads, compound fluorescence 488/530 nm, flow cytometry; hits give high values; 220,000 tested, 0.38% active; fluorescence (KMESF) at 10 µM; in the data active means fluorescence above about 47
GSH fluor – compound fluoresces at 488/530 nm on GSH beads; GSH beads flow cytometry, compound fluorescence 488/530 nm; hits give high values; fluorescence (KMESF) at 10 µM; 190,000 tested, 0.25% active; in the data active means fluorescence above about 89;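 further: glutathione beads carrying GST-tagged Bcl family fusion proteins plus one bare bead set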
Lmaj promast – reduces viability of Leishmania major promastigotes. resazurin fluorescence viability. inhibition, % at 10 µM. AID 1063. 200,000 tested, 9% active;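 further: promastigotes grown with compound for 44 hours at 28 °C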
ABCB1 inh – human ABCB1 inhibition, ABCG2 as counter-screen; P08183; CCRF-Adr cells, JC-1 efflux, flow cytometry; inhibition, % at 6.6 µM; 190,000 tested, 0.067% active; in the data active means inhibition above about 40%;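 further: higher value means more JC-1 retained so stronger ABCB1 efflux block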
ABCG2 inh – human ABCG2 inhibition, ABCB1 as counter-screen | Q9UNQ0 | IgMXP3 cells, JC-1 efflux, flow cytometry | inhibition, % at 6.6 µM | 190,000 tested, 0.1% active;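 active means inhibition above 80%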
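Assay system – ABCG2 IgMXP3 and barcoded ABCB1 CCRF-Adr cell mix · Input – 3 million cells/mL in well · Reagent – JC-1 fluorescent substrate · Compound – single test compound dose, 6.6 µM final · Timing – 10 min exposure at 25 °C with rotation, no wash · Detection – flow cytometry of retained JC-1 fluorescence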
PKD1 inh – blocks activity of human protein kinase D1; AID 797; inhibition, % (concentration not given with the values); Q15139; PKD1 kinase fluorescence polarization assay; 200,000 tested, 0.056% active
Target sequence (Q15139 whole entry, looked up): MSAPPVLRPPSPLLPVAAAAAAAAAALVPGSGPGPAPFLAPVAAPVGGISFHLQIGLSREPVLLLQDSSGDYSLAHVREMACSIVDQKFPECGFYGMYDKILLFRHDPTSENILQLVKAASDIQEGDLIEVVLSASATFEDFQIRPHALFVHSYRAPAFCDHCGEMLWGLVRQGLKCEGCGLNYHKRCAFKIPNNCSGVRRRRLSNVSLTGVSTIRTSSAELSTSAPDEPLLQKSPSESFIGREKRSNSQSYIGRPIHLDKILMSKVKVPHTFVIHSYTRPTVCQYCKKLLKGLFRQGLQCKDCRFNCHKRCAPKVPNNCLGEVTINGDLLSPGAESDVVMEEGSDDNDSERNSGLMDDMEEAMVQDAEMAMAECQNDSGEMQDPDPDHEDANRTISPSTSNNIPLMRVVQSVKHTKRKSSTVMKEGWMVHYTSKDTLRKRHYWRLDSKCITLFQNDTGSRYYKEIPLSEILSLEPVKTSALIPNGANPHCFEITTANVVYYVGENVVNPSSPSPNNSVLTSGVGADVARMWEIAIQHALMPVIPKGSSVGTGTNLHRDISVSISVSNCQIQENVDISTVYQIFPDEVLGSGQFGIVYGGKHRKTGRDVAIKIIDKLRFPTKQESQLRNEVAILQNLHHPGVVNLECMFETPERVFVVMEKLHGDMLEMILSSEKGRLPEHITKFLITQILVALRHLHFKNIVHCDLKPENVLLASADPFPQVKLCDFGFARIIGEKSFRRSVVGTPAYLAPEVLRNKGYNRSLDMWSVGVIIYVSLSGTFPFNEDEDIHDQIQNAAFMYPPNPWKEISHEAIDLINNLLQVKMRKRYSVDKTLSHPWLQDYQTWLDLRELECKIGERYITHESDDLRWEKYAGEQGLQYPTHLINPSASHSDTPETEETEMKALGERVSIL
Numbers stand for hits; - = inactive; . = no result shown. Unless noted, no stated cut-off is given here; in the data, active means inhibition above about 50%; inactive means the rest.

SMILES	Avidin bead fluor	GSH fluor	Lmaj promast	ABCB1 inh	ABCG2 inh	PKD1 inh
COc1cc(CNC23CC4CC(CC(C4)C2)C3)ccc1OCc1ccccc1	-	-	79	-	-	-
Cc1c(C(=O)NCc2ccccc2)c(-c2ccccc2)nn1-c1ccccc1	-	-	86	-	-	-
CC(=O)Nc1nc(C)c(-c2csc(Nc3ccc(O)cc3)n2)s1	-	-	63	-	-	-
Cc1ccc(/C=C/C(=O)c2nc3ccccc3[nH]2)cc1	-	-	98	-	-	-
CN(c1ccccc1)S(=O)(=O)c1ccc(NC(=O)c2ccc(-c3ccccc3)cc2)cc1	-	-	97	-	-	-
Nc1nc(N)nc(COc2ccccc2)n1	-	-	-	-	-	-
Cc1ccc(CNC(=O)c2cnc(-c3ccccn3)nc2C(F)(F)F)cc1	-	276	-	-	-	-
CC(=O)/C=C1\N(C)c2ccc(C)cc2C1(C)C	-	-	91	-	-	-
CCN(CC)CCNC(=S)NC(=O)c1cn(-c2ccccc2)nc1-c1ccc(OC)cc1	-	-	90.7	-	-	-
CSc1cccc(NC(=S)N2CCC(N(C)C3CCCC3)CC2)c1	-	-	85	-	-	-
CC(Sc1ccccc1)C(=O)NN=C1CCN(C)CC1 (configuration not stated)	-	-	-	-	-	-
O=C(Oc1c(CN2CCOCC2)cc(Cl)c2cccnc12)c1ccccc1Cl	-	-	100	-	-	-
Cc1ccc(CNC(=O)C(=O)NCC(c2ccco2)N2CCOCC2)cc1 (configuration not stated)	-	-	-	-	-	-
Cc1[nH]c2c(ccc3cccnc32)c1C	-	.	.	.	.	.
COc1ccc(N2CCN(C(=O)CN(c3ccccc3)S(=O)(=O)c3ccc(OC)cc3)CC2)cc1	-	-	-	-	-	-
CN1/C(=C/C(=O)c2nc(S(C)(=O)=O)ncc2Cl)C(C)(C)c2ccccc21	-	-	83	-	-	-
Cc1[nH]n(-c2ccccc2)c(=O)c1/C=N/N1C(=O)c2cccc3cccc(c23)C1=O	-	-	58.7	-	-	-
COc1ccc(CNCCNC(=O)c2cccs2)c(OC)c1OC	-	-	-	-	-	-
COc1ccc(N2CCN(C(=O)c3cc(N4C(=O)C5C6CCC(C6)C5C4=O)ccc3Cl)CC2)cc1 (configuration not stated)	-	-	85.7	.	-	-
COC(=O)[C@@]1(Cc2ccccc2)[C@@H]2C(=CC(=O)[C@H]2CC(=O)C(=O)N(C)C)CN1C(=O)c1ccccc1	-	-	100	-	-	-
CN(C)CC/C=C1/c2ccccc2COc2ccccc21	-	-	.	.	.	.
Cc1cnc(SCCc2ccncc2)nc1C	-	-	-	-	-	-
COc1ccc(CCC(=O)Nc2cc(S(C)(=O)=O)ccc2Cl)cc1	-	-	-	-	-	-
COc1ccc(/C=N/Nc2ccccn2)cc1O	-	.	.	.	.	.
CC(C)(C)C(O)(CC#CCN1CCCC1)c1ccccc1 (configuration not stated)	-	-	69	-	-	-
SMILES	Avidin bead fluor	GSH fluor	Lmaj promast	ABCB1 inh	ABCG2 inh	PKD1 inh
CCc1ccc2[nH]c(=O)c(C(c3nnnn3Cc3ccc(OC)cc3)N3CCOCC3)cc2c1 (configuration not stated)	-	-	-	-	-	-
Cn1ncc2c(=O)[nH]cnc21	-	-	-	-	-	-
CC(=O)Nc1ccc(S(=O)(=O)NC2=C(N3CCN(Cc4ccccc4)CC3)C(=O)c3ccccc3C2=O)cc1	-	-	99	-	-	-
COc1ccc(N2CCN(C(=O)CC(NC(N)=O)c3cccc(Oc4ccccc4)c3)CC2)cc1 (configuration not stated)	-	-	100	-	-	-
COc1ccc(C(=O)c2sc3nc(C)cc(-c4cccs4)c3c2N)cc1OC	-	-	-	-	-	-
CC(=O)c1ccccc1OCC(O)CN1CCN(CCN2C(=O)c3cccc4cccc(c34)C2=O)CC1 (configuration not stated)	-	-	99	-	-	-
Cc1cccc(NC(=O)NCCc2c[nH]c3ccccc23)c1	-	-	89	-	-	-
CCOc1cccc(OCCCOc2ccccc2)c1	-	-	-	-	-	-
CCOc1ccc(NC(=O)CC2C(=O)N(c3ccc(OC)cc3)C(=S)N2Cc2ccccn2)cc1 (configuration not stated)	-	-	80	-	-	-
Cc1ccc(S(=O)(=O)c2cc3ccccc3oc2=Nc2ccc3c(c2)OCCO3)cc1	-	-	98	-	-	-
CCOC(=O)c1c(C)nc2sc(C(=O)Nc3ccc(OC)cc3)c(N)c2c1-c1ccc(OC)cc1	-	-	-	-	-	-
CN(CC(=O)Nc1ccc(C(N)=O)cc1)CC(=O)Nc1ccccc1Cl	-	-	50.8	-	-	-
CCNCc1cc(Br)c(OCC(=O)Nc2ccccc2)c(OC)c1	-	-	101	-	-	-
Cc1nc(-c2ccc(-n3nncc3-c3ccco3)cc2)cs1	-	.	.	.	.	.
O=C(CCNc1cccc(F)c1)c1cccc([N+](=O)[O-])c1	-	-	80	-	-	-
Cc1ccc(NC(=O)COC(=O)c2cccc3c(=O)c(C)c(-c4ccccc4)oc23)cc1	-	-	65.9	-	-	-
CCCOc1ccc(N2C(=O)CC(NNC(=O)c3ccc(COc4ccccc4)o3)C2=O)cc1 (configuration not stated)	-	-	-	-	-	-
CCCn1nc(C(=O)Oc2ccc3c(C)cc(=O)oc3c2)c2ccccc2c1=O	-	-	-	-	-	-
O=C(CN1CCOCC1)NN1CC(=O)N(c2ccc(Cl)cc2)CC1=O	-	.	.	.	.	.
CCOc1ccc2nc(NC(=O)C(NS(=O)(=O)c3cccc4nsnc34)C(C)C)sc2c1 (configuration not stated)	-	-	52	-	-	-
O=C(O)c1cc(C(=O)C2CC2)c[nH]1	-	-	-	-	-	-
CCOC(=O)C1=C(N)OC2=C(C(=O)CCC2)C1c1ccccc1OCC (configuration not stated)	172	-	-	-	-	-
CN(C)S(=O)(=O)c1cccc(NC(=S)NN=C(Cc2ccccc2)Cc2ccccc2)c1	-	-	-	-	-	-
CCN1CCN(CC2CC3C=CC2C3)CC1 (configuration not stated)	-	-	-	-	-	-
O=C(NC1CCCC1)C(c1ccsc1)N(Cc1ccco1)C(=O)Cc1cccs1 (configuration not stated)	-	-	62	-	-	-
CCOC(=O)c1c(C)n(C)c2ccc(OCC(O)Cn3nc(C)cc3C)cc12 (configuration not stated)	-	-	85.6	-	-	-
c1ccc(C(c2nnnn2Cc2ccco2)N2CCN(C3CCCC3)CC2)cc1 (configuration not stated)	-	-	-	-	-	-
CCOC(=O)C1=C(C)NC(SC(C)=O)=NC1c1ccc(OC(C)=O)c(OC)c1 (configuration not stated)	-	-	-	-	-	-
Cc1ccc(NC(=O)[C@@H]2CCCN2S(=O)(=O)c2ccccc2F)cc1S(=O)(=O)N1CCOCC1	-	-	-	-	-	-
Cc1ccc(S(=O)(=O)c2cc3ccccc3oc2=Nc2ccc3c(c2)OCO3)cc1	-	-	-	-	-	-
